Among the data in ChEMBL document CHEMBL3994579, “Synthesis and antibacterial activity of novel 3-O-descladinosylazithromycin derivatives” (2017) are MIC values, retold here.

Common to all, as to format: functional
For assay [1], the system named is Pseudomonas aeruginosa. Briefly: Antibacterial activity against penicillin-susceptible Pseudomonas aeruginosa ATCC 27853 by broth microdilution method. A digest of the protocol:
(§1)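 MICs were determined in vitro by broth microdilution following the NCCL-recommended method. Azithromycin and clarithromycin were run alongside as reference antibiotics on the same strain panel.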
(Dilution methods test growth across graded concentrations, often in twofold steps.)

The subject of assay [2] is Bacillus subtilis. Briefly: Antibacterial activity against erythromycin/penicillin-susceptible Bacillus subtilis ATCC 9372 by broth microdilution method. A digest of the protocol: as §1
The subject of assay [3] is Streptococcus pneumoniae. Nature of the assay: Antibacterial activity against erythromycin-resistant Streptococcus pneumoniae B1 expressing ermB gene by broth microdilution method. In a few lines: (§2)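 Broth microdilution per NCCL recommendation, read as minimal inhibitory concentration, run alongside azithromycin and clarithromycin references. Strains: S. pneumoniae B1 (erythromycin-resistant, ermB), A22072 (erythromycin-resistant, mefA), AB11 (erythromycin-resistant, erm and mef); S. aureus ATCC29213 ([…]); S. epidermidis clinical isolate (penicillin-resistant, not characterized).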

In assay [4] the test system is Staphylococcus aureus. Nature of the assay: Antibacterial activity against […] Staphylococcus aureus ATCC 29213 by broth microdilution method. A digest of the protocol:
as §2

Assay [5] concerns Escherichia coli. Nature of the assay: Antibacterial activity against penicillin-susceptible Escherichia coli ATCC 25922 by broth microdilution method. A digest of the protocol: as §1
For assay [6], the system named is Streptococcus pyogenes. Nature of the assay: Antibacterial activity against erythromycin-susceptible Streptococcus pyogenes clinical isolate by broth microdilution method. In a few lines: as §1
The subject of assay [7] is Streptococcus pneumoniae. Briefly: Antibacterial activity against erythromycin-resistant Streptococcus pneumoniae A22072 expressing mefA gene by broth microdilution method. In a few lines: as §2
In assay [8] the test system is Staphylococcus epidermidis. Briefly: Antibacterial activity against penicillin-resistant Staphylococcus epidermidis clinical isolate by broth microdilution method. A digest of the protocol: as §2
The test system of assay [9] is Streptococcus pyogenes. Nature of the assay: Antibacterial activity against erythromycin-resistant Streptococcus pyogenes R1 clinical isolate by broth microdilution method.
For assay [10], the system named is Streptococcus pneumoniae. Nature of the assay: Antibacterial activity against erythromycin-resistant Streptococcus pneumoniae AB11 expressing ermB/mefA genes by broth microdilution method. A digest of the protocol: as §2
For assay [11], the system named is Staphylococcus aureus. Briefly: Antibacterial activity against erythromycin-susceptible Staphylococcus aureus ATCC 25923 by broth microdilution method. A digest of the protocol: as §1

Converted amounts (≈) assume the structure as drawn.

The term MIC denotes the least concentration at which growth counts as inhibited. Turning to `CC[C@H]1OC(=O)[C@H](C)[C@@H](O)[C@H](C)[C@@H](O[C@@H]2O[C@H](C)C[C@H](N(C)C)[C@H]2OC(=O)Nc2cccc(C)c2)[C@](C)(O)C[C@@H](C)CN(C)[C@H](C)[C@H]2OC(=O)O[C@@]21C`, the MIC is 128 mg/L (≈ 171 µM) in assay [1]; 32 mg/L (≈ 42.7 µM) in [2]; 128 mg/L (≈ 171 µM) in assay [3]; 128 mg/L (≈ 171 µM) in [4]; 64 mg/L (≈ 85.3 µM) in [5]; 1 mg/L (≈ 1.33 µM) in assay [6]. Moreover, the MIC in assay [7] stood at 128 mg/L (≈ 171 µM); in assay [8], 32 mg/L (≈ 42.7 µM); in assay [9], 64 mg/L (≈ 85.3 µM); in [10], 64 mg/L (≈ 85.3 µM); in assay [11], 32 mg/L (≈ 42.7 µM).

For `CC[C@H]1OC(=O)[C@H](C)[C@@H](OC(=O)Nc2cccc(C)c2)[C@H](C)[C@@H](O[C@@H]2O[C@H](C)C[C@H](N(C)C)[C@H]2O)[C@](C)(O)C[C@@H](C)CN(C)[C@H](C)[C@@H](OC(=O)NCc2ccc(C)cc2)[C@]1(C)O`, the MIC in [1] was 64 mg/L (≈ 73.5 µM); in assay [2], 8 mg/L (≈ 9.18 µM); in [3], 64 mg/L (≈ 73.5 µM); in [4], 128 mg/L (≈ 147 µM); in assay [5], 64 mg/L (≈ 73.5 µM); in assay [6] it was 4 mg/L (≈ 4.59 µM). Besides, the MIC was determined as 32 mg/L (≈ 36.7 µM) in assay [7]; 4 mg/L (≈ 4.59 µM) in [8]; 32 mg/L (≈ 36.7 µM) in assay [9]; 16 mg/L (≈ 18.4 µM) in assay [10]; 8 mg/L (≈ 9.18 µM) in [11].

Turning to `CC[C@H]1OC(=O)[C@H](C)[C@@H](O)[C@H](C)[C@@H](O[C@@H]2O[C@H](C)C[C@H](N(C)C)[C@H]2OC(=O)Nc2ccccc2C)[C@](C)(O)C[C@@H](C)CN(C)[C@H](C)[C@H]2OC(=O)O[C@@]21C`, the minimum inhibitory concentration (MIC) amounted to 64 mg/L (≈ 85.3 µM) in assay [1]; 4 mg/L (≈ 5.33 µM) in assay [2]; 64 mg/L (≈ 85.3 µM) in assay [3]; 32 mg/L (≈ 42.7 µM) in assay [4]; 64 mg/L (≈ 85.3 µM) in [5]; 0.5 mg/L (≈ 0.667 µM) in assay [6]. Moreover, the MIC in assay [7] came to 2 mg/L (≈ 2.67 µM); in [8] it was 16 mg/L (≈ 21.3 µM); in assay [9], 64 mg/L (≈ 85.3 µM); in assay [10], 4 mg/L (≈ 5.33 µM); in assay [11] it was 4 mg/L (≈ 5.33 µM).

`CC[C@H]1OC(=O)[C@H](C)[C@@H](OC(=O)Nc2ccccc2F)[C@H](C)[C@@H](O[C@@H]2O[C@H](C)C[C@H](N(C)C)[C@H]2OC(C)=O)[C@](C)(O)C[C@@H](C)CN(C)[C@H](C)[C@H]2OC(=O)O[C@@]21C`: the MIC was 128 mg/L (≈ 161 µM) in assay [1]; 32 mg/L (≈ 40.2 µM) in assay [2]; 128 mg/L (≈ 161 µM) in assay [3]; 64 mg/L (≈ 80.4 µM) in [4]; 64 mg/L (≈ 80.4 µM) in assay [5]; 4 mg/L (≈ 5.03 µM) in assay [6]. The MIC in assay [7] was found to be 8 mg/L (≈ 10.1 µM); in [8] it was 64 mg/L (≈ 80.4 µM); in assay [9], 128 mg/L (≈ 161 µM); in [10] it was 32 mg/L (≈ 40.2 µM); in assay [11], 32 mg/L (≈ 40.2 µM).

On to `CC[C@H]1OC(=O)[C@H](C)[C@@H](OC(=O)Nc2ccccc2)[C@H](C)[C@@H](O[C@@H]2O[C@H](C)C[C@H](N(C)C)[C@H]2O)[C@](C)(O)C[C@@H](C)CN(C)[C@H](C)[C@@H](OC(=O)NCc2ccc(C)cc2)[C@]1(C)O`, for which the MIC in assay [1] worked out at 128 mg/L (≈ 149 µM); in assay [2] it was 32 mg/L (≈ 37.3 µM); in [3], 64 mg/L (≈ 74.7 µM); in assay [4], 128 mg/L (≈ 149 µM); in [5], 128 mg/L (≈ 149 µM); in assay [6] it was 4 mg/L (≈ 4.67 µM). For the same compound, the minimum inhibitory concentration (MIC) came to 16 mg/L (≈ 18.7 µM) in assay [7]; 16 mg/L (≈ 18.7 µM) in [8]; 64 mg/L (≈ 74.7 µM) in assay [9]; 64 mg/L (≈ 74.7 µM) in assay [10]; 32 mg/L (≈ 37.3 µM) in assay [11].

Regarding `CCCCCNC(=O)O[C@H]1[C@H](C)[C@@H](O[C@@H]2O[C@H](C)C[C@H](N(C)C)[C@H]2OC(C)=O)[C@](C)(O)C[C@@H](C)CN(C)[C@H](C)[C@H]2OC(=O)O[C@]2(C)[C@@H](CC)OC(=O)[C@@H]1C`, the minimal inhibitory concentration (MIC) in assay [1] is 128 mg/L (≈ 166 µM); in assay [2] it was 32 mg/L (≈ 41.5 µM); in assay [3], 64 mg/L (≈ 82.9 µM); in [4], 64 mg/L (≈ 82.9 µM); in assay [5], 128 mg/L (≈ 166 µM); in [6] it was 4 mg/L (≈ 5.18 µM). The MIC in assay [7] is 32 mg/L (≈ 41.5 µM); in [8] it was 32 mg/L (≈ 41.5 µM); in assay [9], 128 mg/L (≈ 166 µM); in assay [10] it was 128 mg/L (≈ 166 µM); in assay [11], 32 mg/L (≈ 41.5 µM).
